Results reported in ChEMBL document CHEMBL3120102, “Structure-based design, synthesis and biological evaluation of novel anthra[1,2-d]imidazole-6,11-dione homologues as potential antitumor agents” (2013).

What was measured:
Type in all cases: functional
HCT-15 = assay: Cytotoxicity against human HCT15 cells assessed as growth inhibition after 48 hrs by SRB assay
Summary of the method: (§1)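 NCI 60-cell-line five-dose screen at […]. Drug exposure was 48 h, followed by sulforhodamine B protein staining. GI50, TGI and LC50 were calculated against a time-zero control and untreated plates, with dose–response curves plotted from log10 concentration.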

MDA-MB-231 = assay: Cytotoxicity against human MDA-MB-231 cells assessed as growth inhibition after 48 hrs by SRB assay
Summary of the method: (§2)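 NCI 60-cell-line screen, five-dose stage: each cell line exposed for 48 h to five concentrations spanning five log steps; cellular protein measured by sulforhodamine B colorimetry. A time-zero cell control and plates without drug are used to derive GI50, TGI and LC50 from log-concentration dose-response curves.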

NCI-H322M = assay: Cytotoxicity against human NCI-H322M cells assessed as growth inhibition after 48 hrs by SRB assay; summary of the method: as §2
HCC 2998 = assay: Cytotoxicity against human HCC2998 cells assessed as growth inhibition after 48 hrs by SRB assay; summary of the method: as §1
KM12 = assay: Cytotoxicity against human KM12 cells assessed as growth inhibition after 48 hrs by SRB assay; summary of the method: as §1
MDA-MB-468 = assay: Cytotoxicity against human MDA-MB-468 cells assessed as growth inhibition after 48 hrs by SRB assay; summary of the method: as §2
SF-268 = assay: Cytotoxicity against human SF268 cells assessed as growth inhibition after 48 hrs by SRB assay; summary of the method: as §2
CCRF-CEM = assay: Cytotoxicity against human CCRF-CEM cells assessed as growth inhibition after 48 hrs by SRB assay; summary of the method: as §1
MDA-MB-435 = assay: Cytotoxicity against human MDA-MB-435 cells assessed as growth inhibition after 48 hrs by SRB assay; summary of the method: as §2
M14 = assay: Cytotoxicity against human M14 cells assessed as growth inhibition after 48 hrs by SRB assay; summary of the method: as §1
COLO 205 = assay: Cytotoxicity against human COLO205 cells assessed as growth inhibition after 48 hrs by SRB assay; summary of the method: as §1
OVCAR-5 = assay: (§3) Cytotoxicity against human OVCAR5 cells assessed as growth inhibition after 48 hrs by SRB assay; summary of the method: as §2
[1] = as §3; conditions: OVCAR-5, 48 h; summary of the method: as §2

In the case of `CCSc1nc2ccc3c(c2[nH]1)C(=O)c1ccccc1C3=O`, the “growth inhibition (GI)” value (HCT-15) is reported as “Dose-dependent effect”, the GI50 (HCT-15; HCT-15, 48 h) is reported as 3.52 µM and the LC50 (concentration killing 50% of cells) (HCT-15; HCT-15, 48 h) is reported as > 100 µM. For the same compound, the TGI (HCT-15; HCT-15, 48 h) was > 100 µM, the “growth inhibition (GI)” value (MDA-MB-231) was “Dose-dependent effect” and the GI50 (MDA-MB-231; MDA-MB-231, 48 h) was 20.7 µM. For the same compound, the LC50 (MDA-MB-231; MDA-MB-231, 48 h) was > 100 µM, the TGI (MDA-MB-231; MDA-MB-231, 48 h) was > 100 µM and the GI50 (NCI-H322M) was 3.24 µM. For the same compound, the LC50 (concentration killing 50% of cells relative to time zero) (NCI-H322M) was > 100 µM, the TGI (NCI-H322M) was > 100 µM and the “growth inhibition (GI)” value (NCI-H322M) was “Dose-dependent effect”. For the same compound, the “growth inhibition (GI)” value (HCC 2998) was “Dose-dependent effect”, the GI50 (HCC 2998; HCC 2998, 48 h) was 12.6 µM and the TGI (HCC 2998; HCC 2998, 48 h) was > 100 µM. The CC50 (HCC 2998; HCC 2998, 48 h, read-out: LC50 (the source's name)) was > 100 µM, the “growth inhibition (GI)” value (KM12) was “Dose-dependent effect” and the GI50 (KM12; KM12, 48 h) was 8.43 µM. For the same compound, the TGI (KM12; KM12, 48 h) was > 100 µM, the CC50 (KM12; KM12, 48 h, read-out: LC50 (the source's name)) was > 100 µM and the “growth inhibition (GI)” value (MDA-MB-468) was “Dose-dependent effect”. For the same compound, the GI50 (MDA-MB-468; MDA-MB-468, 48 h) was 2.01 µM, the LC50 (MDA-MB-468; MDA-MB-468, 48 h) was > 100 µM and the TGI (MDA-MB-468; MDA-MB-468, 48 h) was 59.6 µM. For the same compound, the “growth inhibition (GI)” value (SF-268) was “Dose-dependent effect”, the GI50 (SF-268; SF-268, 48 h) was 18.1 µM and the LC50 (concentration killing 50% of cells relative to time zero) (SF-268; SF-268, 48 h) was > 100 µM. The TGI (SF-268; SF-268, 48 h) was > 100 µM, the GI50 (CCRF-CEM) was 3.66 µM and the LC50 (CCRF-CEM) was > 100 µM. For the same compound, the TGI (CCRF-CEM) was > 100 µM, the “growth inhibition (GI)” value (CCRF-CEM) was “Dose-dependent effect” and the “growth inhibition (GI)” value (MDA-MB-435) was “Dose-dependent effect”. The GI50 (MDA-MB-435; MDA-MB-435, 48 h) was 76.5 µM, the LC50 (MDA-MB-435; MDA-MB-435, 48 h) was > 100 µM and the TGI (MDA-MB-435; MDA-MB-435, 48 h) was > 100 µM. The “growth inhibition (GI)” value (M14) was “Dose-dependent effect”, the GI50 (M14; M14, 48 h) was 5.62 µM and the LC50 (M14; M14, 48 h) was > 100 µM. For the same compound, the TGI (M14; M14, 48 h) was > 100 µM, the “growth inhibition (GI)” value (COLO 205) was “Dose-dependent effect” and the GI50 (COLO 205; COLO 205, 48 h) was 17.4 µM. For the same compound, the LC50 (COLO 205; COLO 205, 48 h) was > 100 µM, the TGI (COLO 205; COLO 205, 48 h) was > 100 µM and the “growth inhibition (GI)” value (OVCAR-5) was “Dose-dependent effect”. For the same compound, the GI50 [1] was 6.25 µM, the LC50 [1] was > 100 µM and the TGI [1] was > 100 µM.
